Assay outcomes deposited in PubChem by Sanford-Burnham Center for Chemical Genomics.
Scp1 inh – blocks human Scp-1 phosphatase activity; inhibition, % at 20 µM; Q9GZU7; 340,000 compounds, 0.88% hits; Recombinant Scp1, phosphopeptide, malachite green phosphate absorbance; AID 493091;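 active = inhibition above about 50% at 20 µM, limit read from the data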
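assay system = SCP-1 phosphatase catalytic domain, residues 76-261 | buffer or medium = 50 mM Tris acetate pH 5.5, 0.005% Tween-20, 10 mM MgCl2 | incubation = enzyme reaction 45 min at room temperature, colour 5 min, stabilisation 30 min | signal = Phosphate-binding colour reagent, absorbance read at 630 nm | measure = % inhibition at 20 µM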
UBC9 SUMO inh – inhibitors of human SUMOylation (UBC9); P63279; HTRF SUMOylation assay, SAE1/SAE2 + UBC9, in vitro; inhibition, % at 35 µM; 290,000 compounds, 0.36% hits; in the data active = inhibition above about 50%, passing the limit was not always enough
STEP inh – blocks human striatal-enriched tyrosine phosphatase | P54829 | recombinant STEP, OMFP fluorogenic substrate, fluorescence | inhibition, % at 20 µM | 360,000 compounds, 0.25% hits;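 active = inhibition at 20 µM, scaled per plate between control wells, above about 37%, limit read from the data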
Target sequence (P54829 whole entry, looked up): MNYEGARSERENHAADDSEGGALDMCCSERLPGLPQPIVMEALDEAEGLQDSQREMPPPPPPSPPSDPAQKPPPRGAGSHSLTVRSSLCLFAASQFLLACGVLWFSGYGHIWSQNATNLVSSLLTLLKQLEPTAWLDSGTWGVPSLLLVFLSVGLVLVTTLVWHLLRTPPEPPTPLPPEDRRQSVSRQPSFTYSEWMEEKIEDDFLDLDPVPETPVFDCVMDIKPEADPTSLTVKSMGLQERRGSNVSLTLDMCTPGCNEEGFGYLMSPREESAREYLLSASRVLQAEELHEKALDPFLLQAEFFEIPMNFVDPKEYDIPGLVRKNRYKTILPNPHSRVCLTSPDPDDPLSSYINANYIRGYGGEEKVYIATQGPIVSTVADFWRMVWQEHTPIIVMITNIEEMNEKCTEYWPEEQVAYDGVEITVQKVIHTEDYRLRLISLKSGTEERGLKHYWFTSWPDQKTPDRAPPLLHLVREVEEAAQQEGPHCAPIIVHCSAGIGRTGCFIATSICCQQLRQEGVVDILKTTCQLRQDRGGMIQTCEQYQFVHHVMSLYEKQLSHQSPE
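System: STEP (striatal-enriched tyrosine phosphatase) enzyme, cell-free; medium: Bis-Tris pH 6.0 buffer with DTT, detergent; dosing: 20 µM, 1% DMSO; times: reaction 20 min, ambient temperature; detection: fluorescence, 480/540 nm; read-out basis: normalized % inhibition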
LMPTP inh – LMPTP (human) inhibition. 360,000 compounds, 0.22% hits. inhibition, % at 20 µM. AID 651560. P24666. recombinant LMPTP-A, OMFP fluorogenic substrate, fluorescence intensity;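 active = compounds that cut the enzyme signal by at least half of the control window in the single-dose screen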
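material = LMPTP-A | quantity = 0.625 nM enzyme | reagent = OMFP substrate, 400 µM final | buffer or medium = Bis-Tris pH 6.0, DTT, detergent | detection = endpoint fluorescence intensity from OMFP dephosphorylation | dosing = single 20 µM dose | read-out basis = % inhibition relative to no-enzyme and uninhibited control wells | control set = no-enzyme and uninhibited controls | timing = 50 min at room temperature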
SUMO1 PPI mod – alters human SUMO1 binding to SIM partners | 360,000 compounds, 0.33% hits | inhibition, % at 20 µM | P63165 | AID 602429 | SUMO1 binding to a labelled peptide, TR-FRET, 1 h; in the data active = inhibition above about 37%
DNMT1 block – inhibitors of human DNMT1. inhibition (reported as % activation of signal), % at 10 µM. DNMT1 molecular beacon, Hinp1I cleavage, fluorescence. P26358. 360,000 compounds, 0.83% hits. AID 588458; in the data active = inhibition above about 50%
DNMT1 interf DR – shows spectral interference in the DNMT1 beacon assay. 200 tested, under 10 active. molecular beacon fluorescence, spectral interference counter-screen. shares compounds with DNMT1 block. IC50, µM; call rule not given here
DNMT1 inh conf – DNMT1 inhibition confirmation, single concentration | DNMT1 molecular beacon HinP1I cleavage, fluorescence | inhibition, % at 10 µM | shares compounds with DNMT1 block | 2,300 compounds, 8% hits;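 active = average inhibition of at least 30% in the single-concentration confirmation test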
Beacon interf – counter-screen for DNMT1 inhibitors: spectral interference; shares compounds with DNMT1 block; DNMT1 molecular beacon spectral interference counterscreen, fluorescence 485/520; activation (fluorescence interference), % at 10 µM; 2,300 compounds, 1% hits;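 active = activation of at least 30% at 10 µM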;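 note: DNMT1 catalytic domain with a HinP1I cleavage step and a FAM/dabcyl DNA beacon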
Each line names hits and unclear results; the compound was inactive in the other large screens (follow-up assays come after a bar, where shown). Compounds with a hit are over-represented: about 1.9% of the library has one in this group of screens.

COc1cc2c(cc1NC(=O)/C=C/c1ccccc1)oc1ccccc12	none
Cc1cc(=O)oc2c(C)c(OC(C)C(=O)NC(Cc3c[nH]c4ccc(O)cc34)C(=O)O)ccc12 (stereo not drawn)	DNMT1 block 85 | DNMT1 inh conf inactive | Beacon interf inactive
Cc1cc(C)n(-c2ccc(C(=O)Nc3nc4ccccc4s3)cc2)n1	none
CCCCC1=CC2=C(c3ccco3)C(=O)C(C)(OC(=O)c3ccc(OC)cc3)C(=O)C2=CN1Cc1ccco1 (stereo not drawn)	DNMT1 block 56 | DNMT1 inh conf inactive | Beacon interf inactive
CCCCN(C(=O)C(C)N1C(=O)c2ccccc2C1=O)c1c(N)n(CC(C)C)c(=O)[nH]c1=O (stereo not drawn)	none (no result: UBC9 SUMO inh)
Cc1ccccc1C(=O)NN1C(=O)CSC1=S	none
CCC(=O)Nc1nc2c(OC)ccc(OC)c2s1	none
COC(=O)C1=C(COc2ccccc2)NC(=O)NC1c1ccc(Cl)cc1 (stereo not drawn)	none (no result: UBC9 SUMO inh, STEP inh, LMPTP inh, SUMO1 PPI mod, DNMT1 block)
O=C(Nc1cccc(OC(F)(F)F)c1)c1ccc(-c2cccnc2)c2ccoc12	DNMT1 block 69.2 (no result: Scp1 inh, UBC9 SUMO inh) | DNMT1 inh conf inactive | Beacon interf inactive
Cc1cccc(S(=O)(=O)NC(=O)C2(C)CCN2C(=O)c2cccc(F)c2)c1 (stereo not drawn)	none (no result: Scp1 inh, UBC9 SUMO inh)
O=C(COC(=O)/C=C/c1ccc(Br)o1)Nc1ccc2[nH]c(=O)[nH]c2c1	SUMO1 PPI mod 104.0, DNMT1 block 82.2 (no result: Scp1 inh, UBC9 SUMO inh) | DNMT1 inh conf inactive | Beacon interf inactive
Cc1ccc(S(=O)(=O)CCC(=O)Nc2cccc(C)c2)cc1	none
O=C(CSc1nccn1Cc1ccccc1)NC1CCCC1	none
CN(C=[N+](C)C)c1cccc2c1C(=O)c1ccccc1C2=O	DNMT1 block 62 | DNMT1 inh conf inactive | Beacon interf inactive
O=C(NCc1ccccc1Cl)c1nnc(CS(=O)(=O)c2ccccc2)o1	none
CCCN(CC1CC1)c1nc(N)c2c(N)nc(OC)cc2c1C#N	DNMT1 block 52.0 | DNMT1 inh conf inactive | Beacon interf inactive
O=C(COc1ccc(Cl)cc1Cl)NN=C1c2ccccc2-c2ccccc21	DNMT1 block 87 | DNMT1 inh conf inactive | Beacon interf inactive
COc1ccc(-c2csc(Nc3ccc(S(N)(=O)=O)cc3)n2)cc1OC	DNMT1 block 63.3 | DNMT1 inh conf inactive | Beacon interf inactive
CN(C)C1CCCCC=CC(=O)NC1 (stereo not drawn)	DNMT1 block 52 (no result: Scp1 inh, UBC9 SUMO inh) | DNMT1 inh conf inactive | Beacon interf inactive
COC(C(=O)N1CCC(CCC(=O)Nc2ccccc2)CC1)c1ccccc1 (stereo not drawn)	none
Cc1ccc2nc(NC(=O)/C=C/c3ccc4c(c3)OCO4)sc2c1	DNMT1 block 56.3 | DNMT1 inh conf inactive | Beacon interf inactive
CCOC(=O)N1CCN(S(=O)(=O)N2CCCC(C(=O)NCCCN3CC(C)CC(C)C3)C2)CC1 (stereo not drawn)	none
Cc1ccc(NC(=O)COc2cccc3c2OC(C)(C)C3)c(O)c1	none (no result: UBC9 SUMO inh)
Cc1ccc(S(=O)(=O)N2CCCC2CNC(=O)C(=O)Nc2ccc(F)cc2)cc1 (stereo not drawn)	DNMT1 block 54 (no result: UBC9 SUMO inh) | DNMT1 inh conf inactive | Beacon interf inactive
C=C(C)CN(CC)C(=O)CSc1ccc(S(=O)(=O)N2CCN(C)CC2)cn1	none (no result: UBC9 SUMO inh)
CCOC(=O)C1CCN(C(=O)Cn2nc(CC)n3cccc3c2=O)CC1	none
CCN(C(=O)COC(=O)CNC(=O)c1ccc(C)cc1)c1c(N)n(Cc2ccccc2)c(=O)[nH]c1=O	none (no result: UBC9 SUMO inh)
CCOc1ccc(-c2c[n+]3c(n2-c2ccccc2)CCCCC3)cc1	none
CCOc1ccc2nc(NC(=O)CN3CCN(C)CC3)sc2c1	DNMT1 block 73 | DNMT1 inh conf inactive | Beacon interf inactive
